Values joined by “and” are separate entries in the source; they are usually repeats but may differ in a detail not shown here. Equal values may be shown once.
Tests used:
[1] = test system: B/Wisconsin/1/2010 (Yamagata); assay: Viral titer reduction at high MOI; format: cell-based, influenza B virus; details: both 12 h p.i. and 24 h p.i., MOI of 1, MDCK
MDCK cells = MDCK cells treated for 48 h
[2] = test system: influenza A and B viruses; assay: Plaque reduction assay, summary over the tested panel of viruses; format: cell-based; details: Influenza A virus, read-out: EC50 values against these viruses
A/WSN/33 (H1N1) [3] = format: cell-based, influenza A virus
in vitro = details: dog
A/WSN/33 (H1N1) [4] = assay: Time-of-addition experiment in MDCK cells; format: cell-based, influenza A virus; details: NMS-873 1.8 μM; for antiviral activity when added at 8 h post infection / effect on virus replication when present before or during infection: oseltamivir carboxylate 1 μM
A549 cells = assay: Cellular cytotoxicity in A549 cells; format: cell-based, human; details: 3 μM
Procedure, shortened: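 A549 human alveolar epithelial cells were incubated with serial concentrations of the test compound, up to 3 μM, for 24 or 48 h. Cell viability was then measured by neutral red uptake.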

[5] = test system: A/WSN/33 (H1N1) viral proteins; format: cell-based, influenza A virus
[6] = test system: A/Washington/29/2009 (H1N1); format: cell-based, influenza A virus; details: NMS-873 1 or 3 μM, oseltamivir carboxylate 1 μM
[7] = test system: influenza vRNPs (NP) nuclear export; format: cell-based, influenza A virus

Structure (SMILES) | reduction of viral titer ([1]; 1 μM) | inhibition of virus (viral titer) ([1]; 3 μM) | concentration up to which no cellular cytotoxicity was observed (MDCK cells) | EC50 [2] [nM] | reduction of viral titer (A/WSN/33 (H1N1) [3]) | CC50 (in vitro) [nM] | antiviral efficacy when added at 6 h post infection (A/WSN/33 (H1N1) [4]) | antiviral activity when added at 8 h post infection (A/WSN/33 (H1N1) [4]) | effect on virus replication when present before or during infection (A/WSN/33 (H1N1) [4]) | cytotoxicity at highest drug concentration tested (A549 cells) | levels of other viral proteins PA, PB1, HA and NS1 [5] | protein expression levels of M1 and NP [5] | antiviral activity (viral titer) [6] | NP subcellular localization [7] | virus entry and NP nuclear import [7]
Cc1cc(OCc2nnc(SC3CCCC3)n2-c2cccnc2)ccc1-c1ccc(S(C)(=O)=O)cc1 [NMS-873] | more than 1.8 log10 units | completely inhibited | up to 1.85 μM | 28 to 56 | 1.3–1.4 log10 units and 2.2–3.1 log10 units | 2720 ± 30 | dramatically decreased | completely abolished | no antiviral activity was observed | not cytotoxic | broadly reduced | significantly reduced | potent antiviral activity | NP largely accumulated in the nucleus | neither affected the virus entry nor NP nuclear import
CCC(CC)O[C@@H]1C=C(C(=O)O)C[C@H](N)[C@H]1NC(C)=O [Oseltamivir carboxylate] | – | – | – | – | 2.1–2.5 log10 units | – | – | potent inhibition | no effect | – | – | – | – | – | –
